From ChEMBL document CHEMBL3407342, “Prodrugs of reverse fosmidomycin analogues” (J Med Chem, 2015) come the findings set out here.

SMILES strings stand for the structures.

Data set [1] in a line: Inhibition of recombinant Plasmodium falciparum IspC using [3,4,5-13C3]1-Deoxy-D-xylulose 5-phosphate substrate by photometric assay. The method, boiled down:
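Pf IspC inhibition values are mean ± SD from nine or more data points, obtained by nonlinear regression analysis.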

Data set [2] has as its system Plasmodium falciparum. Description: Antiplasmodial activity against blood stage forms of multidrug-resistant Plasmodium falciparum Dd2 incubated for 3 days by HRP2 detection based ELISA method. The class given is functional, organism-based. To be noted: Dd2, 72 h. The method, boiled down:
(§1)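 Asexual blood-stage P. falciparum kept in continuous culture. Proliferation read by HRP2 ELISA. Each test used 12 serial dilutions. Values are means of at least two independent experiments, each run in duplicate.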

Data set [3] relates to Plasmodium falciparum. In words: Antiplasmodial activity against blood stage forms of chloroquine-sensitive Plasmodium falciparum D10 incubated for 3 days by HRP2 detection based ELISA method. The class given is functional, organism-based. Conditions: D10, 72 h. The procedure, abridged: as §1
A general note: In an ELISA, binding on a coated surface is turned into a signal by an enzyme label.

In data set [4] the test system is Plasmodium berghei. In words: Antimalarial activity against Plasmodium berghei infected in NMRI mouse assessed as reduction in parasitemia at 50 mg/kg, ip qd for 4 days starting 4 hrs post infection measured on 96 hrs post infection relative to control. The class given is functional. Also on record: scale not given: the % may be the effect or the level left. To be noted: route intraperitoneal. The method, boiled down: (§2)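 Peters 4-day suppressive test in P. berghei-infected mice, 50 mg/kg once daily orally or intraperitoneally at 4, 24, 48 and 72 h after infection. Compound dissolved or suspended in 70:30 Tween 80/ethanol, then diluted 10× with water. Groups of 3 mice. Blood taken on day 4 (96 h). Activity is the difference in mean % parasitaemia between control and treated groups, as a percent of control.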

Data set [5] relates to Plasmodium berghei. Description: Antimalarial activity against Plasmodium berghei infected in NMRI mouse assessed as mean survival time at 50 mg/kg, ip qd for 4 days starting 4 hrs post infection measured on 96 hrs post infection (reference value: 4 days). The class given is functional. Conditions: route intraperitoneal. The procedure, abridged: (§3)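 Standard 4-day Peters test in P. berghei-infected mice. Compounds dissolved or suspended in 70:30 Tween 80/ethanol, then diluted 10× with water. Given at 50 mg/kg once daily, orally or intraperitoneally, at 4, 24, 48 and 72 h postinfection (n = 3 mice per group). Blood collected at 96 h. Mean survival time reported; […].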

Data set [6] has as its system HeLa. Description: Cytotoxicity against human HeLa cells. The class given is cell-based. The method, boiled down: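 HeLa cytotoxicity values are the mean of two duplicate determinations.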
For data set [7], the system named is Plasmodium falciparum. Description: Antimalarial activity against Plasmodium falciparum infected in SCID mouse engrafted with human erythrocytes assessed as reduction in parasitemia at 50 mg/kg, ip qd for 4 days relative to control. The format is functional. Also on record: scale not given: the % may be the effect or the level left. Conditions: route intraperitoneal. The procedure, abridged: (§4)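 P. falciparum SCID mouse model with treated groups of 2 mice and a control group of 5. Dosed orally or intraperitoneally once daily on days 3, 4, 5 and 6 after infection. Blood collected on day 4 after the first treatment; parasitized erythrocytes counted as % relative to control.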

Data set [8] concerns Plasmodium berghei. In words: Antimalarial activity against Plasmodium berghei infected in NMRI mouse assessed as mean survival time at 50 mg/kg, po qd for 4 days starting 4 hrs post infection measured on 96 hrs post infection (reference value: 4 days). The format is functional. The procedure, abridged:
as §3

Data set [9] relates to Plasmodium berghei. In words: Antimalarial activity against Plasmodium berghei infected in NMRI mouse assessed as reduction in parasitemia at 50 mg/kg, po qd for 4 days starting 4 hrs post infection measured on 96 hrs post infection relative to control. The format is functional. Also on record: scale not given: the % may be the effect or the level left. The procedure, abridged:
as §2

Data set [10] can be described thus: Selectivity index, ratio of IC50 for human HeLa cells to IC50 for blood stage forms of multidrug-resistant Plasmodium falciparum Dd2. The class given is toxicity, cell-based. Conditions: HeLa cells versus blood stage Plasmodium falciparum Dd2, read-out: Ratio IC50. The method, boiled down: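 Index computed as HeLa cell IC50 divided by P. falciparum Dd2 IC50. HeLa values are means of two duplicate determinations.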

For data set [11], the system named is Plasmodium falciparum. Description: Antiplasmodial activity against blood stage forms of chloroquine-sensitive Plasmodium falciparum 3D7 incubated for 3 days by HRP2 detection based ELISA method. The format is functional, organism-based. To be noted: 3D7, 72 h. The procedure, abridged: as §1
The subject of data set [12] is Plasmodium falciparum. In words: Antimalarial activity against Plasmodium falciparum infected in SCID mouse engrafted with human erythrocytes assessed as reduction in parasitemia at 50 mg/kg, po qd for 4 days relative to control. The class given is functional. Also on record: scale not given: the % may be the effect or the level left. The method, boiled down:
as §4

In data set [13] the test system is Plasmodium berghei. In words: Antimalarial activity against Plasmodium berghei infected in NMRI mouse assessed as reduction in parasitemia at 30 mg/kg, po qd for 4 days starting 4 hrs post infection measured on 96 hrs post infection relative to control. The class given is functional. Also on record: scale not given: the % may be the effect or the level left.
The subject of data set [14] is Plasmodium berghei. Description: Antimalarial activity against Plasmodium berghei infected in NMRI mouse assessed as mean survival time at 30 mg/kg, po qd for 4 days starting 4 hrs post infection measured on 96 hrs post infection (reference value: 4 days). The format is functional.
The test system of data set [15] is Plasmodium falciparum. Description: Antimalarial activity against Plasmodium falciparum infected in SCID mouse engrafted with human erythrocytes assessed as reduction in parasitemia at 5 mg/kg, po qd for 4 days relative to control. The format is functional. Also on record: scale not given: the % may be the effect or the level left.
In data set [16] the test system is Plasmodium falciparum. Description: Antimalarial activity against Plasmodium falciparum infected in SCID mouse engrafted with human erythrocytes assessed as reduction in parasitemia at 13 mg/kg, po qd for 4 days relative to control. The format is functional. Also on record: scale not given: the % may be the effect or the level left.

Regarding `O=C(CCC(c1ccc(F)c(F)c1)P(=O)(O)O)NO` (stereo not given), the IC50 in data set [1] came to 0.0028 µM; in data set [2] it was 0.65 µM; in [3], 0.21 µM.

`CN(O)C(=O)CCC(c1ccc(F)c(F)c1)P(=O)(O)O` (stereo not given): the Activity in data set [4] is 62%; in data set [7], 0%; in data set [9], 57%. For the same compound, the figures for the Survival in data set [5] and in data set [8] were 6.7 days and 6 days, respectively. For the same compound, the IC50 in data set [6] is greater than 1000 µM; in data set [1], 0.0034 µM; in data set [3], 0.083 µM. Also, in data set [10], the selectivity ratio is greater than 2500.

For `CN(O)C(=O)COC(c1ccc(F)c(F)c1)P(=O)(O)O` (stereo not given), the IC50 was greater than 1000 µM in data set [6], 0.012 µM in data set [1] and 0.52 µM in [3]. The selectivity ratio in [10] was greater than 7690.

Take `CC(=O)N(O)CCCP(=O)(OCOC(=O)C(C)(C)C)OCOC(=O)C(C)(C)C`: the IC50 in [2] turned out to be 0.028 µM; in data set [11], 0.041 µM.

In the case of `CC(C)(C)C(=O)OCOP(=O)(CCCN(O)C=O)OCOC(=O)C(C)(C)C`, the IC50 was found to be 0.49 µM in data set [2], 0.48 µM in data set [11] and 1.8 µM in [3].

With `CCCCOC(=O)OCOP(=O)(OCOC(=O)OCCCC)C(CCC(=O)NO)c1ccc(F)c(F)c1` (stereo not given), the IC50 in data set [1] was greater than 1000 µM; in data set [2] it was 0.009 µM; in data set [11] it was 0.039 µM; in data set [3], 0.1 µM.

Take `CCCCOC(=O)OCOP(=O)(OCOC(=O)OCCCC)C(CCC(=O)N(C)O)c1ccc(F)c(F)c1` (stereo not given): the IC50 is 190 µM in data set [6], greater than 1000 µM in [1], 0.005 µM in data set [2] and 0.013 µM in data set [11]. Also, in data set [10], the selectivity ratio was 38000.

As to `CCCCOC(=O)OCOP(=O)(OCOC(=O)OCCCC)C(OCC(=O)N(C)O)c1ccc(F)c(F)c1` (stereo not given), the IC50 was 190 µM in data set [6], 0.009 µM in data set [2], 0.014 µM in data set [11] and 0.031 µM in data set [3]. In data set [10], the selectivity ratio is 21100.

Take `CC(C)OC(=O)OCOP(=O)(OCOC(=O)OC(C)C)C(CCC(=O)NO)c1ccc(F)c(F)c1` (stereo not given): the IC50 in [1] was greater than 1000 µM; in data set [2], 0.029 µM; in data set [11], 0.049 µM.

Regarding `CC(C)OC(=O)OCOP(=O)(OCOC(=O)OC(C)C)C(CCC(=O)N(C)O)c1ccc(F)c(F)c1` (stereo not given), the IC50 came to 887 µM in data set [1], 0.007 µM in data set [2] and 0.008 µM in data set [11].

Consider `CC(C)OC(=O)OCOP(=O)(OCOC(=O)OC(C)C)C(OCC(=O)N(C)O)c1ccc(F)c(F)c1` (stereo not given), for which the results for the IC50 in data set [2], in data set [11] and in [3] were 0.029 µM, 0.035 µM and 0.031 µM, respectively.

Turning to `CC(=O)ON(C)C(=O)CCC(c1ccc(F)c(F)c1)P(=O)(OCOC(=O)OC(C)C)OCOC(=O)OC(C)C` (stereo not given), the IC50 in [6] was 188 µM; in data set [2], 0.008 µM; in data set [11], 0.013 µM; in [3], 0.061 µM. The selectivity ratio in data set [10] is 23500.

As to `CCOC(=O)ON(C)C(=O)CCC(c1ccc(F)c(F)c1)P(=O)(OCOC(=O)OC(C)C)OCOC(=O)OC(C)C` (stereo not given), the IC50 was 205 µM in [6]; greater than 1000 µM in data set [1]; 0.018 µM in data set [2]; 0.028 µM in data set [11]; 0.13 µM in [3]. Also, the selectivity ratio in data set [10] came to 11400.

On to `CCNC(=O)ON(C)C(=O)CCC(c1ccc(F)c(F)c1)P(=O)(OCOC(=O)OC(C)C)OCOC(=O)OC(C)C` (stereo not given), for which the IC50 in data set [6] is 168 µM; in data set [1], greater than 1000 µM; in data set [2] it was 0.012 µM; in data set [11], 0.014 µM; in [3] it was 0.072 µM. The selectivity ratio in data set [10] is 14000. The Activity in data set [12] came out at 0%.

For the compound `CC(C)OC(=O)OCOP(=O)(OCOC(=O)OC(C)C)C(CCC(=O)N(C)OC(=O)C(C)(C)C)c1ccc(F)c(F)c1` (stereo not given), the IC50 is greater than 1000 µM in data set [1], 0.034 µM in data set [2], 0.043 µM in data set [11] and 0.22 µM in data set [3].

For the compound `O[C@@H](c1cc(C(F)(F)F)nc2c(C(F)(F)F)cccc12)[C@H]1CCCCN1` (relative stereo) [(S,R)-MEFLOQUINE], the Activity in [13] is on record as 99.9%. Besides, the Survival in data set [14] was found to be 29 days.

`C[C@H]1[C@H](OC(=O)CCC(=O)O)O[C@@H]2O[C@@]3(C)CC[C@H]4[C@H](C)CC[C@@H]1[C@@]24OO3` [ARTESUNATE]: the figures for the Activity in data set [15], in data set [16] and in data set [13] were 90%, 90% and 99%, respectively. Also, the Survival in data set [14] amounted to 10 days.

With `CCN(CC)CCCC(C)Nc1ccnc2cc(Cl)ccc12` (stereo not given) [CHLOROQUINE], the Activity in [15] and in data set [16] was 90% throughout.

Regarding `O=CN(O)CCCP(=O)(O)O` [FOSMIDOMYCIN], the IC50 in data set [1] was determined as 0.16 µM; in [3], 1.3 µM.

For `CC(=O)N(O)CCCP(=O)(O)O` [FR-900098], the IC50 in data set [1] came to 0.015 µM; in data set [2] it was 0.16 µM; in data set [11], 0.16 µM; in data set [3], 0.35 µM.

The term IC50 denotes the concentration needed to halve the response being measured.
